Source: ChEMBL document CHEMBL3352570, “ST7612AA1, a thioacetate-ω(γ-lactam carboxamide) derivative selected from a novel generation of oral HDAC inhibitors” (J Med Chem, 2014)

What was measured:
NCI-H460 = test: Cytotoxicity against human NCI-H460 cells after 24 hrs by SRB assay; type: functional, cell-based; settings: NCI-H460, 24 h
How it was run: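 NCI-H460 cells were grown in RPMI-1640 with L-glutamine, 10% heat-inactivated FCS and 50 μg/mL gentamicin. Cells were seeded at about 10% confluence and allowed to recover for 24 h. They were exposed to varying concentrations for 24 h, washed, then cultured a further 48 h. Surviving cells were measured by SRB. IC50 is the 50% reduction in cell number versus vehicle, from dose–response curve fitting; means of at least three experiments.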

[1] = Solubility of the compound in water; type: physicochemical
Histone deacetylase 1 = Histone deacetylase 1 (Homo sapiens, UniProt Q13547); test: Inhibition of HDAC1 (unknown origin) using fluorogenic tetrapeptide RHKK(Ac) substrate by fluorescence assay
Sequence of Histone deacetylase 1 (Q13547 whole entry): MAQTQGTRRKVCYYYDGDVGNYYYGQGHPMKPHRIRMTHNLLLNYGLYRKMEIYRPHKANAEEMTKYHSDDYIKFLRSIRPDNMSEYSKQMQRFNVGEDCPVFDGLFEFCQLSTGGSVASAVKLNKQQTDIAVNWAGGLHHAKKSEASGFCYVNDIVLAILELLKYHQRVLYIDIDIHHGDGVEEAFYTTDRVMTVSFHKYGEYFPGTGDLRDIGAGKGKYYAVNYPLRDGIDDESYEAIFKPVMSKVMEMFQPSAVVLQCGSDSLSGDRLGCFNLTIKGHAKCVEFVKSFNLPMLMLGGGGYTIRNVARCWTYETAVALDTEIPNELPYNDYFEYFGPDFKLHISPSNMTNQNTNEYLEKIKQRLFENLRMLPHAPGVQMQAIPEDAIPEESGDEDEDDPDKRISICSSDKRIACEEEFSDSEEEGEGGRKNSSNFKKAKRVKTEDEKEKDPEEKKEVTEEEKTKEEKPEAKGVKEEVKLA

Histone deacetylase 2 = Histone deacetylase 2 (Homo sapiens, UniProt Q92769); test: Inhibition of HDAC2 (unknown origin) using fluorogenic tetrapeptide RHKK(Ac) substrate by fluorescence assay
Sequence of Histone deacetylase 2 (Q92769 whole entry): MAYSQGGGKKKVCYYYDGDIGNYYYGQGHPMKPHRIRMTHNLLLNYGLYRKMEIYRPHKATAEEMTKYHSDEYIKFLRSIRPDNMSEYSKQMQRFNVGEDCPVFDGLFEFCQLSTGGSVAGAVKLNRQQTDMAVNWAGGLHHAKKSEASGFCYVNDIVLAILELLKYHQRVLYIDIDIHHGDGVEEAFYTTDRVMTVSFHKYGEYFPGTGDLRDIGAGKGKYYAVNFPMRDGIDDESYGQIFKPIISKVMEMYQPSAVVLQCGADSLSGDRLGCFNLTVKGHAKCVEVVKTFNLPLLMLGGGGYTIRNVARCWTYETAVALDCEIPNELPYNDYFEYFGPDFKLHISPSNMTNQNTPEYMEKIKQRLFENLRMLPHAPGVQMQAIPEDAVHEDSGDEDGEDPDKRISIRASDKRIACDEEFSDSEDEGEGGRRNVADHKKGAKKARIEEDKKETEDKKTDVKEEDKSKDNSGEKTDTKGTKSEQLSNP

Histone deacetylase 3 = Histone deacetylase 3 (Homo sapiens, UniProt O15379); test: Inhibition of HDAC3 (unknown origin) using fluorogenic tetrapeptide RHKK(Ac) substrate by fluorescence assay
Sequence of Histone deacetylase 3 (O15379 whole entry): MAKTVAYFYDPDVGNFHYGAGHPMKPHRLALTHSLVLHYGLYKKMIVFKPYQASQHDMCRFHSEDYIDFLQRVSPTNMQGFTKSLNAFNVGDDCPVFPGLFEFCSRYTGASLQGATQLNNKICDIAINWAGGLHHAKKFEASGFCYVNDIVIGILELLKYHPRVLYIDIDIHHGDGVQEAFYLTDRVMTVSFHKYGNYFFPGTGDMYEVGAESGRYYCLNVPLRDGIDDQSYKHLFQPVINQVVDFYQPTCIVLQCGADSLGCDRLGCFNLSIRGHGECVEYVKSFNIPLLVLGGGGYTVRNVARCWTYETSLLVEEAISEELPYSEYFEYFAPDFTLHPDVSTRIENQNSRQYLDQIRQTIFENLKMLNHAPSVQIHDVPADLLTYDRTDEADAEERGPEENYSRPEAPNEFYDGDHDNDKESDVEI

[2] = target: T1, Protein deacetylase HDAC6 (Homo sapiens, UniProt Q9UBN7); test: Inhibition of HDAC6 (unknown origin) using fluorogenic tetrapeptide RHKK(Ac) substrate by fluorescence assay
T1 sequence (Q9UBN7 whole entry): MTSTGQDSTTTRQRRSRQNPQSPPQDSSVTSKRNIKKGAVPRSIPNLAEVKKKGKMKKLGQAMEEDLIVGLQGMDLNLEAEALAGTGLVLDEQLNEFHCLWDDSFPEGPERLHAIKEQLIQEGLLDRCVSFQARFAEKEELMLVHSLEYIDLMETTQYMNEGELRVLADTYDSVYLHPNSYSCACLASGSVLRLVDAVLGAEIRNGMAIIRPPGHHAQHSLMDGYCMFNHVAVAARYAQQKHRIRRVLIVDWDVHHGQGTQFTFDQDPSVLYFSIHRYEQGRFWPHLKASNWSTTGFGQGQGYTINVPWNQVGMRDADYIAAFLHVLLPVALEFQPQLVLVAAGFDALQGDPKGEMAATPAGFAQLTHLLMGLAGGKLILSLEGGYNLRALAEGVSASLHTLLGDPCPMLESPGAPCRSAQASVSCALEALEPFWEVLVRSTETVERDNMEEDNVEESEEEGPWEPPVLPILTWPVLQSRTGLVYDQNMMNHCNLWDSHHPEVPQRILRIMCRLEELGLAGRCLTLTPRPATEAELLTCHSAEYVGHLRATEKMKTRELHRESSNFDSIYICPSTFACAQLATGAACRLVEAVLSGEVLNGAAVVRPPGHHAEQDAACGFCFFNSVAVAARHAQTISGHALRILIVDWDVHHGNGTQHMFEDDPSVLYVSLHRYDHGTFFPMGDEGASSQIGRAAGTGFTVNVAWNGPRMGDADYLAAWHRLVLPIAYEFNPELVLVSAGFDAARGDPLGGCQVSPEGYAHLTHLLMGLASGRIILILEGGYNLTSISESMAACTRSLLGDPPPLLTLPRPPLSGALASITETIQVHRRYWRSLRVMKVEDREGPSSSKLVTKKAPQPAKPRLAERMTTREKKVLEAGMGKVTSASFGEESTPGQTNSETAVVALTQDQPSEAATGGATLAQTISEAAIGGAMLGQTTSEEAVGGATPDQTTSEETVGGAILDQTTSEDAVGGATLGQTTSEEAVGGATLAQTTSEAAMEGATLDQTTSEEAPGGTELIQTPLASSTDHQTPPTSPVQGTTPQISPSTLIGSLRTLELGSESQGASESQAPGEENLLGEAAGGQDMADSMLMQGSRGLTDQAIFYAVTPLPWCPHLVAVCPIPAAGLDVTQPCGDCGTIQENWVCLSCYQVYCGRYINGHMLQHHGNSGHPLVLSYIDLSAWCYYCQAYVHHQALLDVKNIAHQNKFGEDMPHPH

Histone deacetylase 8 = target: T2, Histone deacetylase 8 (Homo sapiens, UniProt Q9BY41); test: Inhibition of HDAC8 (unknown origin) using fluorogenic tetrapeptide RHK(Ac)K(Ac) substrate by fluorescence assay
T2 sequence (Q9BY41 whole entry): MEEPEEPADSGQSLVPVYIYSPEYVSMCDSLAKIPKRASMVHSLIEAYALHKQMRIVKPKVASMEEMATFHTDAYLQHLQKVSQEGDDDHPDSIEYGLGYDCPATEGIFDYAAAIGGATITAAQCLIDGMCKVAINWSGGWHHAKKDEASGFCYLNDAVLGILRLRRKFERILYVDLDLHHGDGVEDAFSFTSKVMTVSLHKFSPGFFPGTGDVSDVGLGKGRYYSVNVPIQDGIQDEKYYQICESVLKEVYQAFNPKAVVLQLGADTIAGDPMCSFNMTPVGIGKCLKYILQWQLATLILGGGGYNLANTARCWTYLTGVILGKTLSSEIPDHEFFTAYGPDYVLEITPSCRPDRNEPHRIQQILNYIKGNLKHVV

[3] = target: T3, Polyamine deacetylase HDAC10 (Homo sapiens, UniProt Q969S8); test: Inhibition of HDAC10 (unknown origin) using fluorogenic tetrapeptide RHKK(Ac) substrate by fluorescence assay
T3 sequence (Q969S8 whole entry): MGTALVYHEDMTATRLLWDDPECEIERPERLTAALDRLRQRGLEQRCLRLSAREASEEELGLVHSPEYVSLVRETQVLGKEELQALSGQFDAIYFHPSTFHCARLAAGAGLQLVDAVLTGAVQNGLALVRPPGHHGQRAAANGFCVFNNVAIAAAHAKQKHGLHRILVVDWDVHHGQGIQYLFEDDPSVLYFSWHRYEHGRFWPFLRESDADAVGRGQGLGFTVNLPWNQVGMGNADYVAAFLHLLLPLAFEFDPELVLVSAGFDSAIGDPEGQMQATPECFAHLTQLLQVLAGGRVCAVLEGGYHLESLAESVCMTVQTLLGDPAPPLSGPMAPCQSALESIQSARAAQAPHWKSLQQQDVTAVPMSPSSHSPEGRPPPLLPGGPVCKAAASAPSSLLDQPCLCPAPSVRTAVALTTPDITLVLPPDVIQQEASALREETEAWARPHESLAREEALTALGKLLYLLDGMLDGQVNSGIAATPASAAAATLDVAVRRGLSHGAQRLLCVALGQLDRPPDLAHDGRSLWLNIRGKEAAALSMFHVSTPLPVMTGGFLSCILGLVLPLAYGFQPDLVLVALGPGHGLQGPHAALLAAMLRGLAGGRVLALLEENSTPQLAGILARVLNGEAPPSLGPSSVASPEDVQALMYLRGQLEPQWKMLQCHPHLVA

Histone deacetylase 11 = target: T4, Histone deacetylase 11 (Homo sapiens, UniProt Q96DB2); test: Inhibition of HDAC11 (unknown origin) using fluorogenic tetrapeptide RHKK(Ac) substrate by fluorescence assay
T4 sequence (Q96DB2 whole entry): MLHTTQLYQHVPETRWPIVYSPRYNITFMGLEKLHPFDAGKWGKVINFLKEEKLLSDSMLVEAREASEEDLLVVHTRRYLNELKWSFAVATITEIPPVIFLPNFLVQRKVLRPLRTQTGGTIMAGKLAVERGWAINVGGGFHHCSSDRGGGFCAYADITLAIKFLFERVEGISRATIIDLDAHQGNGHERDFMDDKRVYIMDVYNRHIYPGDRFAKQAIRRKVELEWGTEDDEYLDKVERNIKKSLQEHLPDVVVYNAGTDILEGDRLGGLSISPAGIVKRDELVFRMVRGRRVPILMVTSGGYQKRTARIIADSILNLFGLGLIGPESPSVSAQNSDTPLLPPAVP

[4] = Cytotoxicity against human HCT116 cells after 24 hrs by SRB assay; type: functional, cell-based; settings: HCT-116, 24 h
How it was run: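 HCT116 cells were cultured in McCoy's 5A with L-glutamine, 10% heat-inactivated FCS and 50 μg/mL gentamicin. After seeding at about 10% confluence and a 24 h recovery, they received drug for 24 h. Drug was washed out and cells were incubated 48 h more before SRB staining. IC50 is the 50% cell-number reduction versus vehicle, from fitted dose–response curves; means of at least two experiments.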

Histone deacetylase [5] = test: Inhibition of HDAC-mediated tubulin deacetylation in human NCI-H460 cells after 3 hrs by Western blot analysis; type: cell-based
How it was run: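 Cells (NCI-H460) were treated for 3 h with graded concentrations. The cytoplasmic fraction was collected after HNB/1% NP-40 lysis and centrifugation of nuclei at 2000g. This fraction was resolved by SDS-PAGE and probed for acetylated α-tubulin against α-tubulin and β-actin. Bands were detected by ECL and quantified by densitometry after normalization; IC50 fitted; means of at least two experiments.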

Histone deacetylase [6] = test: Inhibition of HDAC-mediated histone H4 deacetylation in human NCI-H460 cells after 3 hrs by Western blot analysis; type: cell-based
How it was run: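 NCI-H460 cells were plated the day before and treated 3 h across a dose range. Cells were washed with DPBS containing 5 mM NaB and lysed in HNB buffer with 1% NP-40. Histones were acid-extracted from nuclei with 0.4 equiv/L H2SO4 and precipitated with acetone. Blots were probed for acetyl-H4 against total H4. Read-out was ECL and densitometry after normalization; IC50 fitted; means of at least two experiments.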

Structure (SMILES)	IC50 (NCI-H460)	solubility [1]	IC50 (Histone deacetylase 1)	IC50 (Histone deacetylase 2)	IC50 (Histone deacetylase 3)	IC50 [2]	IC50 (Histone deacetylase 8)	IC50 [3]	IC50 (Histone deacetylase 11)	IC50 [4]	IC50 (Histone deacetylase [5])	IC50 (Histone deacetylase [6])
CC(=O)SCCCCC[C@H](NC(=O)[C@H]1CCC(=O)N1)C(=O)Nc1cccc(C(F)(F)F)c1	30 nM											
CCOC(=O)SCCCCCCC(=O)Nc1ccccc1		> 1000 µg/mL										
CC(=O)SCCCCC[C@H](NC(=O)[C@H]1CCCC(=O)N1)C(=O)Nc1ccccc1	100 nM											
O=C1CCC[C@@H](C(=O)N[C@@H](CCCCCSSCCCCC[C@H](NC(=O)[C@@H]2CCCC(=O)N2)C(=O)Nc2ccccc2)C(=O)Nc2ccccc2)N1	5400 nM											
O=C1CC[C@H](C(=O)N[C@@H](CCCCCS)C(=O)Nc2cccc(C(F)(F)F)c2)N1			5 nM	12 nM	11 nM	5 nM	316 nM	7 nM	44 nM			
O=C1CCC[C@@H](C(=O)N[C@@H](CCCCCS)C(=O)NC2CCCC2)N1			160 nM	454 nM	98 nM	6 nM	450 nM	189 nM	89 nM			
Cc1cccc(CCNC(=O)[C@H](CCCCCS)NC(=O)[C@@H]2CCCC(=O)N2)c1			92 nM	601 nM	122 nM	15 nM	17 nM	81 nM	82 nM			
O=C1NCCC[C@H]1C(=O)N[C@@H](CCCCCS)C(=O)Nc1ccccc1			7 nM	28 nM	3 nM	1 nM	62 nM	9 nM	9 nM			
O=C1CCC[C@@H](C(=O)N[C@@H](CCCCCS)C(=O)Nc2ccccc2)N1			15 nM	67 nM	10 nM	6 nM	416 nM	11 nM	6 nM			
CC(=O)SCCCCC[C@H](NC(=O)[C@@H]1CC(=O)N1)C(=O)Nc1ccccc1	50 nM									86 nM	50 nM	31 nM
